Runt-CBFb FRET: inhibitors of human RUNX1 Runt domain binding to CBFb | Q01196+Q13951 | Cerulean-Runt/Venus-CBFb FRET ratio 530/480, 1 h | inhibition, % at 20 µM | 220,000 tested, 0.46% active | AID 1496;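 active = inhibition over about 50% at 20 µM in the single-dose screen, limit read from the data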;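 note: 0% = DMSO wells and 100% = excess unlabeled CBFb competitor control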
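Assay system: Cerulean-Runt domain fusion protein, energy donor; Signal: fluorescence energy transfer, 422 nm excitation, 530/480 nm emission; Timing: 1 h compound exposure, room temperature; Control set: unlabeled CBFb; Medium: Tris buffer pH 7.5 with salts and BSA; Compound: single test concentration of 20 µM, 1% DMSO final; Probe or stimulus: Venus-CBFb 100 nM.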
Hck Nef HTS: inhibitors of human Hck kinase activated by Nef. P08631. Recombinant Hck-YEEI plus Nef, Z-Lyte FRET kinase assay. inhibition, % at 20 µM. 220,000 tested, 0.68% active. AID 463187;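 active = Hck-Nef kinase inhibition above about 50%, limit read from the data; inactive = inhibition below that limit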;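 note: 0% = DMSO with Hck plus Nef and 100% = Hck alone without Nef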
Target sequence (P08631 whole entry, looked up): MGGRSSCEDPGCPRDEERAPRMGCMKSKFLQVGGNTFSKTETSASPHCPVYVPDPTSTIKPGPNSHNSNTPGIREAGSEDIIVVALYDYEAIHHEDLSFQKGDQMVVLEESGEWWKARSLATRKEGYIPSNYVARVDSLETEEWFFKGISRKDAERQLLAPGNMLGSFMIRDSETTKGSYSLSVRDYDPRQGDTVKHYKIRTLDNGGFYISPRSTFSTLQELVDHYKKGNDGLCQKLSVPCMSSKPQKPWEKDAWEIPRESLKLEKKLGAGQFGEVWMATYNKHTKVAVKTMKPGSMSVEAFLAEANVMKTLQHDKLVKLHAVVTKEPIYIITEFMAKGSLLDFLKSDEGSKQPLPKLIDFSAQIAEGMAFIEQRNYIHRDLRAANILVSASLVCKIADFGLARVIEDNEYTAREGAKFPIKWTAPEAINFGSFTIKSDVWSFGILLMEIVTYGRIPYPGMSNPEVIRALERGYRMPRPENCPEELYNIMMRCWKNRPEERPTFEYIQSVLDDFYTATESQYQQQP
RanGTP-Imp inh: disruptors of Ran-importin-beta complex formation – biochemical, FRET, CFP-Ran, YFP-importin-beta, homogeneous, primary screen. 300,000 tested, 1.1% active. cell-free CFP-Ran/YFP-importin-beta FRET ratio. AID 2216. inhibition, % (test concentration not listed);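 active = more than half of the replicate wells show a fall in the fluorescence ratio signal beyond about 16%, limit read from the data, passing the limit was not always enough; inconclusive = exactly half of the replicate wells pass the set limit; inactive = fewer than half of replicates pass the limit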;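 note: 0% = DMSO wells and 100% = Ran loaded with GDP instead of GTP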
Runt-SMMHC FRET: blocks binding of human RUNX1 Runt domain to CBFb-SMMHC | Q01196+Q13951 | Cerulean-Runt/Venus-CBFb-SMMHC FRET ratio 530/480, 1 h | inhibition, % at 20 µM | 220,000 tested, 0.74% active | AID 1434;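 active = mean inhibition across duplicate retests at 20 µM reaching about 50%, limit read from the data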;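 note: 0% = DMSO wells and 100% = wells with excess untagged CBFb-SMMHC; inhibitors lower the FRET ratio by blocking Runt binding to CBFb-SMMHC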
Starred values were filed as active, the others as inactive; ? = inconclusive; / = no result shown; + = active, no number. This is a sample that favours compounds with a hit; in the whole collection about 1.8% have one here.

SMILES	Runt-CBFb FRET	Hck Nef HTS	RanGTP-Imp inh	Runt-SMMHC FRET
O=C1/C(=C/c2ccco2)Oc2c1ccc(O)c2CN1CCCCC1	10.8	1.5	-62.3	-35.2
NS(=O)(=O)c1cccc(NC(=O)CCCNC(=O)c2ccc(Cl)cc2)c1	/	/	-1.6	/
COC(=O)c1ccc2nc(NC(=O)C(C)C)sc2c1	-1.2	15.9	29.5*	-1.8
O=C(O)c1ccc2c(c1)C(=O)N(c1ccc(Nc3ccccc3)cc1)C2=O	/	/	-2.3	/
O=c1oc2c3c4c(cc2s1)CCCN4CCC3	10.1	0.7	-8.3	-33.1
COc1ccc(C(=O)n2cc(C(=O)c3cc(C)ccc3O)cn2)cc1	-1.6	29.7	1.4	-1.2
O=C(NCC(=O)N(c1ccccc1F)C(C(=O)NC1CCCC1)c1ccncc1)c1ccco1 (stereo unspecified)	/	/	1.2	/
CCOC(=O)c1c(NC(=O)CSc2nnc(C)s2)sc2c1CCN(C)C2	78.8*	6.1	26.8*	134.8*
CCOC(=O)C1CCCN(C(=O)Nc2c(-c3ccccc3)noc2C)C1 (stereo unspecified)	1.0	2.5	2.7	1.0
CCn1c(C(C)NC(=O)c2cccc(C)c2)n[nH]c1=S (stereo unspecified)	0.7	15.2	-1.0	5.2
CC1(C)Cc2nc(Cl)c(C#N)cc2CO1	1.7	10.3	3.9	3.4
c1ccc(CCNc2nc3ccccc3n3nnnc23)cc1	4.0	-2.5	6.0	3.1
Cc1cccn2c(=O)c3cc(C#N)c(=O)n(CC4CCCO4)c3nc12 (stereo unspecified)	21.6	+	/	60.4*
CC1CCCC(C)N1C(=O)CSc1nnc(COc2ccc(F)cc2)o1 (stereo unspecified)	/	/	-0.3	/
COc1ccc(Cn2c(O)c(C=Nc3ccccc3)c3ccccc3c2=O)cc1	-6.8	3.2	-5.5	-19.6
Cc1ccc(OCC(O)CN2CCC(Cc3ccccc3)CC2)c(C)c1 (stereo unspecified)	/	/	2.3	/
COc1ccc(C2NC(c3ccc(OC)cc3OC)C(C)C(=O)C2C)c(OC)c1 (stereo unspecified)	-2.2	-4.4	116.3*	-0.3
COCCn1c(C)cc2c(c1=O)C(c1ccco1)C(C#N)=C(N)O2 (stereo unspecified)	112.5*	0.0	7.9	117.3*
Cc1ccc(-c2ccc(CCC(=O)O)n2NC(=O)c2cccs2)cc1	32.2	9.2	2.9	62.7*
CN1CCc2c(sc3c2C(=O)NC(/C=C\c2ccccc2)N3)C1 (stereo unspecified)	118.5*	20.7	120.9*	70.0*
COc1cccc(C2CN(c3ccc(F)cc3F)N=C2c2cccs2)c1OC (stereo unspecified)	25.3	37.9	?	74.9
O=C(Nc1nc2c(s1)CN(Cc1ccccc1)CC2)c1cccc(S(=O)(=O)N2CCc3ccccc32)c1	-5.7	4.5	140.1*	-2.7
O=C(O)c1ccccc1-c1ccc(/C=C/c2cc(C(F)(F)F)[nH]c(=O)n2)o1	68.5*	-91.0	-463.7	87.4*
CCN(CC)CCNC(=O)c1cc(-c2ccc(Br)s2)nc2ccccc12	/	/	0.9	/
CC(=O)c1cc2c(cc1NC(=O)Nc1cccc(Cl)c1)OCCO2	19.2	9.6	?	62.0*
SMILES	Runt-CBFb FRET	Hck Nef HTS	RanGTP-Imp inh	Runt-SMMHC FRET
Cc1cc(NC(=O)CCC(=O)N(CCC(C)C)C(C(=O)NCC2CCCO2)c2ccccc2C)no1 (stereo unspecified)	/	/	-3.1	/
CCOCCCn1c(=N)c(S(=O)(=O)c2ccccc2)cc2c(=O)n3cc(C)ccc3nc21	/	/	160.0*	/
O=C(Nc1cccc(Br)c1)c1ccc(OC2CSC2)cc1	5.7	22.0	-3.1	2.4
Cn1cc(/C=C/C(=O)c2ccccc2)c2ccccc21	0.0	18.9	35.5*	5.4
N=c1c(S(=O)(=O)c2ccc(Cl)cc2)cc2c(=O)n3ccccc3nc2n1CCN1CCOCC1	89.6*	17.9	5.7	62.6*
O=C1c2ccccc2C(=O)N1Cc1nc2ccccc2c(=O)n1CCCn1ccnc1	0.2	-0.5	/	-2.2
COc1ccc(C)cc1NC(=O)n1ncc2cc(Cl)ccc21	/	/	-1.5	/
O=C(NC(=S)N1CCCCC1c1cccnc1)c1ccc(F)cc1 (stereo unspecified)	/	/	18.7*	/
COc1ccc(-c2sc3ccc(N4CCOCC4)cc3c2-c2ccc(OC)c(F)c2)cc1	/	/	1.4	/
Cc1cc(C)c(NC(=O)c2cccs2)c(C)c1NC(=O)c1cccs1	/	/	-3.4	/
Cn1c(=O)c2c(nc(Br)n2CCSc2ncccn2)n(C)c1=O	-0.5	-23.3	24.7*	-1.5
CC(=O)c1cc2c(ccc3ccccc32)oc1=O	/	/	116.2*	/
CN1CCc2c(sc(NC(=O)Cc3ccccc3)c2C(N)=O)C1	/	/	133.7*	/
CCOC(=O)C1CCN(c2cc(=O)n(-c3ccccc3Cl)c(=O)[nH]2)CC1	-0.6	7.8	59.0*	0.4
COc1cc(OC)c(OC)cc1/C=N/Nc1nc2ccccc2[nH]1	4.3	3.7	0.8	2.6
C/C(=N\Nc1nc(-c2cc(C)ccc2C)cs1)c1cc2c(ccc3ccccc32)oc1=O	64.4*	4.5	63.7*	/
Nc1c(C(=O)N/N=C/c2cccnc2)oc2nc(-c3ccco3)cc(-c3ccco3)c12	-15.6	64.1*	-1.9	-57.4
COc1ccc(OC)c(NC(=O)CSc2nnc(NC(=O)c3ccco3)s2)c1	/	/	1.5	/
CCCOc1c(Br)cc(C(=O)OCC(=O)NC2CC2)cc1OC	/	/	0.3	/
COC(=O)c1c(NC(=O)C2CCCCC2)sc2c1CCN(C(C)C)C2	/	/	56.7*	/
N#C/C(C(=O)Oc1ccccc1)=C1\C=Cc2ccccc2N1	33.5	4.9	54.5*	17.7
Cc1ccccc1N(CC(=O)N1CCOCC1)S(C)(=O)=O	/	19.0	-0.4	/
Cc1ccsc1C1NC(=O)c2c(sc3c2CCN(C)C3)N1 (stereo unspecified)	106.4*	5.4	132.2*	72.7*
CCOC(=O)c1c(NC(=S)Nc2ccc(F)cc2)sc2c1CCC2	6.8	17.1	5.4	2.4
Cn1c(=O)cc(OCC(=O)NCc2ccccn2)c2ccccc21	-0.1	1.8	1.9	-8.6
COc1ccc(C(=O)/C=C\c2ccc(NC(=O)c3cccs3)cc2)cc1	-3.3	2.2	22.7*	-24.7
Cc1cc(-n2c(=O)c(C#N)cc3c(=O)n4cccc(C)c4nc32)no1	18.4	190.0*	183.8*	60.5*

Bioassay records deposited in PubChem BioAssay by several laboratories.
